According to ChEMBL document CHEMBL4513216, “Probing the Open Global Health Chemical Diversity Library for Multistage-Active Starting Points for Next-Generation Antimalarials” (ACS Infect Dis, 2020):

Assay: Toxicity liver stage against HepG2, at 10uM
Format: cell-based
Parameters: test concentration 10 uM, cell line HepG2-A16-CD81EGFP
Conditions: human, HepG2-A16-CD81EGFP cells; read-out: INHIBITION
Method in brief: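 Uninfected HepG2-A16-CD81EGFP cells, 3 × 10^3 per well, 1536-well, plated on prespotted compound at 10 μM final, parasite-free screening media added to match infected plates; puromycin 10 μM positive, DMSO 0.5% negative; run in parallel with 48 h PbLuc assay at 37 °C, 5% CO2; viability by CellTiter-Glo luminescence, normalized to controls.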

| SMILES | cytotoxicity at 10 µM |
| --- | --- |
| CN(C)C(=O)NCc1nnc2n1CCN(Cc1cccs1)C2 | -150% |
| CN1CC(=O)N(c2cccc(F)c2)CC12CCN(Cc1ccco1)C2 (stereo not given) | 4.06% |
| CCc1cnc2c(c1Nc1ccncc1)c(=O)n(C)c(=O)n2C | 1.86% |
| Cn1ccnc1CN1CCC2(CC1)CN(CC1CC1)C(=O)CO2 | 1.7% |
| COCCNC(=O)c1cc(OC)c2ccoc2c1 | -2.49% |
| CCS(=O)(=O)N1CCN(C(=O)c2ccc(Cn3cc(Br)cn3)cc2)CC1 | -2.61% |
| Cc1ncc(CNC(=O)c2nn(C)c3c2CS(=O)(=O)CC3)s1 | -2.44% |
| Cc1cc(C(=O)N2CCOCC2c2nc(C)c[nH]2)nc(O)n1 (stereo not given) | 2.85% |
| CCCN1CCCC(O)(c2nc(C)c(COc3ccccc3)s2)CC1 (stereo not given) | 2.27% |
| CCn1ncc(C(=O)NCCc2nc(-c3ccncc3)n[nH]2)c1C | 6.87% |
| CC(=O)N1CC(c2n[nH]c3ncccc23)C1 | 19.5% |
| CC(C)c1nccn1-c1cncc(C2CCCN2Cc2cccnc2)n1 (stereo not given) | -6.27% |
| COCCN1C(=O)CO[C@H]2CN(Cc3cccc(OC)c3F)C[C@@H]21 | -0.0572% |
| Cc1nc(NC2CCCC2)cc(C2CCN2C(=O)c2ccccn2)n1 (stereo not given) | -4.39% |
| CS(=O)(=O)c1snnc1C1CCN(Cc2ccc3nccnc3c2)CC1 | -6.14% |
| CN1CCc2nc(C3CCCN(C(=O)CC4CCCCC4)C3)ncc2C1 (stereo not given) | -8.36% |
| COCCCS(=O)(=O)N1CCN(C(C)(C)CO)CC1 | -6.46% |
| Cn1ccnc1C(=O)NCCS(=O)(=O)c1ccc(C(C)(C)C)cc1 | 3.62% |
| COc1ccc(C(=O)NS(=O)(=O)c2cc(Cl)sc2Cl)cc1OC(F)F | -4.73% |
| Cc1nc(CN2CCCC2Cn2cccn2)nc2ccccc12 (stereo not given) | -51.7% |
| Cc1ccccc1C1(C(=O)N2CCOC(C)C2)CCOCC1 (stereo not given) | 5.33% |
| COC(=O)C1CCN(C(=O)NCC(C)Cc2cccs2)CC1 (stereo not given) | -7.33% |
| COCCCN(CCOC)C(=O)Nc1ccc(Br)cc1 | 6.66% |
| O=C(NCC1CC1)C1CSCN1S(=O)(=O)c1cc(F)cc(F)c1 (stereo not given) | 6.35% |
| FC(F)(F)c1c[nH]c(C2CCN(c3ncccn3)CC2)n1 | -5.1% |
| CS(=O)(=O)NCCN1CCOC2(CCc3ccccc32)C1 (stereo not given) | -9.63% |
| CCc1nc(C2CCCN2c2ncc(Br)cn2)no1 (stereo not given) | -0.36% |
| CCc1nnc2n1CC(CNc1cnc3ccccc3n1)CC2 (stereo not given) | -37.4% |

| SMILES | cytotoxicity at 10 µM |
| --- | --- |
| CCOCCCC(=O)NCC(c1ccccc1)N1CCc2sccc2C1 (stereo not given) | 2.69% |
| CN(Cc1ccc(Cl)s1)C(=O)CN1CC(n2cccn2)C1 | -6.88% |
| CSc1ccc(OCCN2CCC(n3cncn3)CC2)cc1 | -12.6% |
| N#Cc1ccsc1N1CCC(Sc2ncc[nH]2)C1=O (stereo not given) | 2.72% |
| COCCCN(C)c1ncccc1I | 2.28% |
| CC(NCCN1CCC(N(C)C)CC1)c1ccc(Cl)s1 (stereo not given) | 25.9% |
| CN1CC(C(=O)NCCc2ccc3c(c2)OCCO3)CC1=O (stereo not given) | 5.51% |
| CN(CCc1ccccc1)c1cnn(C)c(=O)c1Br | -7.22% |
| Cc1cc(CCC(=O)N2CCOCC2)ccc1Br | 12.5% |
| Cc1cnn(CC2CN(CCN3CCCC3=O)CCO2)c1 (stereo not given) | -9.7% |
| CCc1noc(C(C)N(C)CC(=O)Nc2ccc(C)cc2)n1 (stereo not given) | -6.42% |
| O=C(Cc1ccccc1F)N1CCN(C(=O)c2cccc(F)c2)CC1 | 7.7% |
| CNc1cc(N2CCCC2CNCc2c[nH]nc2C(C)(C)C)ncn1 (stereo not given) | 7.91% |
| COCCN1C(=O)CC(c2cccnc2)C12CCN(C)CC2 (stereo not given) | -97.6% |
| c1cc(CN2CC[C@@H]3CN(c4cncnc4)C[C@@H]3C2)ccn1 | -116% |
| CC(C)OC[C@H]1CCC[C@]12CN(C(=O)C1CCOCC1)CCO2 | -99.1% |
| COCC(=O)N1CC[C@@H](N2CCOCC2)[C@@H]1Cc1cccnc1 | -95.5% |
| O=S(=O)(c1ccccc1)N1CCC[C@]2(C[C@@H](OCC3CC3)CO2)C1 | -69.2% |
| Cn1cc(CN2CCC3(CCCCN3S(C)(=O)=O)CC2)cn1 | -76.9% |
| Cc1cn2c(=O)c(-c3ccnc(N[C@@H](C)CO)n3)cnc2s1 | -13.7% |
| Cc1[nH]c2ccccc2c1-c1ccnc(NC[C@H](O)CO)n1 | 8.9% |
| CC(CCN1CCCn2nc(CNS(C)(=O)=O)cc2C1)c1ccccc1 (stereo not given) | 8.85% |
| OCC1CCCCN1Cc1cc(O)c2cccc(F)c2n1 (stereo not given) | -0.357% |
| Cc1ccc(-c2cn[nH]c2C2CCCN(c3ncccn3)C2)cc1 (stereo not given) | 87.3% |
| CCCc1nc(N2CCN(Cc3ccccn3)CC2)c2cnn(C)c2n1 | 1.89% |
| CC(=O)Nc1cccc(C(=O)N(C)C(C)Cc2cc(C)ccn2)c1 (stereo not given) | 11% |
| O=C1O[C@@H]2CN(C3CCOCC3)C[C@@H]2N1CCc1cccc(Cl)c1 | -1.11% |
